{"data": "Experimental data gathered from unrelated publications", "target": "TGF-beta receptor type-1 (TGFBR1, Homo sapiens, UniProt P36897)", "Sequence (P36897 34-503, as in one of the studies)": "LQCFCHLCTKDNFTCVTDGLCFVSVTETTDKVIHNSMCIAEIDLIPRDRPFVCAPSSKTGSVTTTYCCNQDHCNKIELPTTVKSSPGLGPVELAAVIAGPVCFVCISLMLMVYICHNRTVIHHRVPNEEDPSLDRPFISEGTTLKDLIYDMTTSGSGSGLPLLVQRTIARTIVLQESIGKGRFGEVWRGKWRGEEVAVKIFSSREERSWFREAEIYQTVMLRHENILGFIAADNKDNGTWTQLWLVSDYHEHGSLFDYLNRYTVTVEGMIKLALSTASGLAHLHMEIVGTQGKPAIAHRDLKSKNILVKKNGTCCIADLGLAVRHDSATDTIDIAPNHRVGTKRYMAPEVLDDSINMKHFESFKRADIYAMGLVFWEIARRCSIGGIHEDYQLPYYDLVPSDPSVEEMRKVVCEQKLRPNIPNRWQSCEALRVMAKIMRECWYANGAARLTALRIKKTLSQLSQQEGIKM", "note": "Lines come from different studies, so protocols differ."}
{"SMILES": "O=C(c1ccc(Nc2ncc(Cl)c(-c3ccc(Cl)s3)n2)cc1)N1CCC(N2CCCC2)CC1", "observed": "binding", "method": "competition with immobilised ligand", "tested at": "1 µM", "remaining binding [%]": 55}
{"SMILES": "N[C@@H]1CCN(c2nccc(-c3cnn4ncccc34)n2)C1", "observed": "binding", "tested at": "1 µM", "remaining binding [%]": 92}
{"SMILES": "Cc1c(C(=O)O)cc(-c2ccc(C3CCNCC3)cc2)c2ccc(-c3ccc(C(F)(F)F)cc3)cc12", "observed": "cell-free assay", "method": "competition with immobilised ligand", "tested at": "1 µM", "remaining binding [%]": 89}
{"SMILES": "FC(F)(F)Oc1cccc(-c2cnc3ccc(-c4ccncc4)nn23)c1", "observed": "cell-free assay", "method": "competition with immobilised ligand", "tested at": "5 µM", "remaining binding [%]": 83}
{"SMILES": "c1cncc(-c2cccc(Nc3nccc(NC4CCCCC4)n3)c2)c1", "observed": "binding", "method": "competition with immobilised ligand", "tested at": "10 µM", "remaining binding [%]": 75}
{"SMILES": "C[C@@H]1CCN(c2nccc(-c3cnn4ncccc34)n2)C1", "observed": "binding", "tested at": "1 µM", "remaining binding [%]": 98}
{"SMILES": "CNCc1ccccc1-c1csc([C@@H](C)Nc2nc(C)nc3cc(OC)c(OC)cc23)c1", "observed": "cell-free assay", "method": "competition with immobilised ligand", "tested at": "1 µM", "remaining binding [%]": 74}
{"SMILES": "Nc1ncc2c(n1)-c1c([nH]c3ccc(C#CC4CC4)cc13)CCCC2", "observed": "binding", "method": "competition with immobilised ligand", "tested at": "1 µM", "remaining binding [%]": 86}
{"SMILES": "Nc1c(C(=O)NCc2ccc(C(=O)NCCCC3CCCCC3)cc2)cnn1-c1ccccc1", "observed": "cell-free assay", "method": "competition with immobilised ligand", "tested at": "0.1 µM", "remaining binding [%]": 100}
{"SMILES": "COc1cnc(Nc2cccc(S(N)(=O)=O)c2)nc1N1CCN(c2ccccc2)C(=O)C1", "observed": "binding", "method": "competition with immobilised ligand", "tested at": "1 µM", "remaining binding [%]": 100}
{"SMILES": "F[C@@H]1CCN(c2nccc(-c3cnn4ncccc34)n2)C1", "observed": "binding", "tested at": "1 µM", "remaining binding [%]": 100}
{"SMILES": "O=S(=O)(NC1CCC(c2cc(F)ccc2F)(S(=O)(=O)c2ccc(Cl)cc2)CC1)C(F)(F)F (stereo not shown)", "observed": "cell-free assay", "method": "competition with immobilised ligand", "tested at": "1 µM", "remaining binding [%]": 100}
{"SMILES": "CN(CCCC(F)(F)F)c1nccc(-c2cnn3ncccc23)n1", "observed": "binding", "tested at": "1 µM", "remaining binding [%]": 100}
{"SMILES": "O=C(N[C@H]1CCCCC/C=C\\C2C[C@@]2(C(=O)O)NC(=O)[C@@H]2C[C@@H](Oc3ccncc3)CN2C1=O)OC1CCCC1 (stereo partly shown)", "observed": "cell-free assay", "method": "competition with immobilised ligand", "tested at": "1 µM", "remaining binding [%]": 100}
{"SMILES": "C[C@@H]1CN(c2ccc3ncc(-c4ccc5[nH]nc(C6CC6)c5c4)n3n2)C[C@H](C)O1", "observed": "binding", "method": "competition with immobilised ligand", "tested at": "0.5 µM", "remaining binding [%]": 100}
{"SMILES": "C[C@H](c1ccc(F)cc1)N(Cc1cccc(C(=O)O)c1)C(=O)c1cnc2ccccc2c1", "observed": "cell-free assay", "method": "competition with immobilised ligand", "tested at": "1 µM", "remaining binding [%]": 96}
{"SMILES": "O=C(Nc1c[nH]nc1C(=O)NC1CCNCC1)c1cc(F)cc(F)c1", "observed": "binding", "method": "competition with immobilised ligand", "tested at": "1 µM", "remaining binding [%]": 100}
{"SMILES": "O=C(c1ccc(Nc2ncc(Cl)c(-c3cc4ccccc4s3)n2)cc1)N1CCC(N2CCCC2)CC1", "observed": "binding", "method": "competition with immobilised ligand", "tested at": "1 µM", "remaining binding [%]": 52}
{"SMILES": "COc1ncc2cc3ccccc3nc2c1C#N", "observed": "cell-free assay", "method": "competition with immobilised ligand", "tested at": "5 µM", "remaining binding [%]": 92}
{"SMILES": "CN(C)c1nccc(-c2cnc3ncccn23)n1", "observed": "binding", "tested at": "1 µM", "remaining binding [%]": 82}
{"SMILES": "O=C(NCCCN1CCOCC1)c1ccc(Nc2ncc(Cl)c(-c3ccc(Cl)s3)n2)cc1", "observed": "binding", "method": "competition with immobilised ligand", "tested at": "1 µM", "remaining binding [%]": 69}
{"SMILES": "CN(C)c1ncc(F)c(-c2cnn3ncccc23)n1", "observed": "binding", "tested at": "1 µM", "remaining binding [%]": 86}
{"SMILES": "Cc1nc(C2CCN(C(=O)c3ccc(OC(F)(F)F)cc3N)CC2)c2ncc(N3CCN(C)CC3)cc2n1", "observed": "cell-free assay", "method": "competition with immobilised ligand", "tested at": "1 µM", "remaining binding [%]": 80}
{"SMILES": "CN(C)c1nccc(-c2cnn3ncccc23)n1", "observed": "binding", "tested at": "1 µM", "remaining binding [%]": 100}
{"SMILES": "C=CC(=O)N1CCC(C(=O)NCC(=O)N2CCN(c3nc(-c4cnc(N)nc4C(F)F)nc(N4CCOCC4)n3)CC2)CC1", "observed": "binding", "method": "competition with immobilised ligand", "tested at": "1 µM", "remaining binding [%]": 100}
